Tests used:
[1] = Mouse liver microsome incubation; type: in vitro ADME
Summary of the method: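 Microsomes from livers of female heterozygous Foxn1nu/Foxn1+ mice, with protein measured against a BSA standard. Incubations contained 0.5 mg/mL microsomal protein, 1,000 ng/mL drug, […], 0.1 M phosphate (pH 7.4) and <0.1% acetonitrile. Stopped with acetonitrile at 0, 15, 30, 45, 60 and 90 min, in triplicate. A positive control was run at 0 and 90 min. LC-MS used an analogue internal standard and calibrators in buffer with 0.5 mg/mL BSA. Results given as % of 0 min.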

[2] = Stability of UPCDC-10205 in mouse plasma; type: in vitro ADME
Summary of the method: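 Assay evaluation in control mouse plasma used QCs at 2.5, 30 and 800 ng/mL. 100 µL samples were spiked with deuterated internal standard, precipitated with acetonitrile, and supernatants dried at 37 °C under nitrogen before positive-ion MRM LC-MS/MS. Recovery and ion suppression were assessed at the 30 ng/mL QC. Also tested: bench stability during sample preparation for 4 h at room temperature, and three −80 °C freeze/thaw cycles.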

With `COc1ccc(C2=Nn3c(nnc3-c3cc(-c4ccc(Cl)cc4)n[nH]3)SC2C)cc1` (stereo not shown) [UPCDC-10205, 3-(3-(4-chlorophenyl)-1H-pyrazole-5-yl)-6-(4-methoxyphenyl)-7-methyl-7H-[1,2,4]triazolo[3,4-b][1,3,4]thiadiazine] the “metabolic stability among the four analogues” value ([1]; mouse liver microsome incubation) was “metabolically most stable”, the “substrate depletion in the initial incubation” value ([1]; mouse liver microsomes, NADPH, 90 min) was 20% and the “stability in plasma during sample preparation” value ([2]; QCM (30 ng/mL), 4 h at room temperature) was 100.8%. For the same molecule, the recovery at 30 ng/mL ([2]; mouse) was 112%.

Reference: publication PMC5115981 (Cancer chemotherapy and pharmacology, 2016)
